Laboratory results published in ChEMBL document CHEMBL2413046, “Analogs of iso-azepinomycin as potential transition-state analog inhibitors of guanase: synthesis, biochemical screening, and structure-activity correlations of various selectively substituted imidazo[4,5-e][1,4]diazepines” (Bioorg Med Chem, 2013).
pKi: −log10 of the molar value.

assay: Competitive reversible inhibition of rabbit liver guanase assessed as inhibition of guanine hydrolysis by Lineweaver-Burk plot method; design: species or system Oryctolagus cuniculus
In short: (§1)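 Rabbit liver guanase (ammonium sulfate suspension, diluted to 0.1278 U/mL; 0.0077 units per assay) in 0.05 M Tris-HCl pH 7.4, 25°C, 1.0 mL final volume. Guanine 5–40 µM (5–6 levels) at fixed inhibitor 10, 20 or 30 µM (DMSO or methanol stocks). Initial rate from absorbance decrease at 245 nm, mean of two data sets; Ki from Lineweaver-Burk plots.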

Row | pKi | SMILES
1 | 4.40 | COC1CNC(=O)c2ncn(Cc3ccccc3)c2N1 (stereo unspecified)
2 | 4.33 | CCOC1CNC(=O)c2ncn(Cc3ccccc3)c2N1 (stereo unspecified)
3 | 4.27 | CCCCOC1CNC(=O)c2ncn(Cc3ccccc3)c2N1 (stereo unspecified)

assay: Inhibition of rabbit liver guanase assessed as inhibition of guanine hydrolysis by Lineweaver-Burk plot method; design: species or system Oryctolagus cuniculus; in short: as §1

Row | pKi | SMILES
4 | 4.36 | CCOC1CNC(=O)c2c(ncn2Cc2ccc(OC)cc2)N1Cc1ccccc1 (stereo unspecified)
5 | 4.68 | COc1ccc(Cn2cnc3c2NC(OC)CNC3=O)cc1 (stereo unspecified)
6 | 5.60 | O=C1NC(O)CNc2nc[nH]c21 (stereo unspecified) [AZEPINOMYCIN]
7 | 4.40 | COC1CNC(=O)c2ncn(Cc3ccc(F)cc3)c2N1 (stereo unspecified)
8 | 5.06 | COC1CNC(=O)c2nc[nH]c2N1Cc1ccccc1 (stereo unspecified)
9 | 4.58 | COc1ccc(Cn2cnc3c2C(=O)NCC(OC)N3Cc2ccccc2)cc1 (stereo unspecified)
10 | 4.48 | CCOC1CNC(=O)c2ncn(Cc3ccc(OC)cc3)c2N1 (stereo unspecified)
11 | 4.32 | COc1ccc(Cn2cnc3c2C(=O)NCC(OC)N3)cc1 (stereo unspecified)
